Measured values taken from ChEMBL document CHEMBL1135529, “New inhibitors of bacterial protein synthesis from a combinatorial library of macrocycles” (J Med Chem, 2002).
Converted amounts (≈) assume the structure as drawn. Each block holds one compound with its values, some of them ahead of it.

Legend:
Assay type in all cases: functional
[1] = test system: Escherichia coli; experiment: In vitro minimum inhibition concentration against Escherichia coli K-12, wild type; Range is from 50-100.
Procedure, shortened: (§1)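 Broth microdilution in duplicate. Overnight culture added to compound in 2.5% DMSO in water; final inoculum about 10²–10³ CFU/well. Growth relative to no-compound control read as A595 after 20–24 h at 37 °C. MIC reported as a range: complete inhibition at the upper concentration, viable cells at the lower. Top concentration 100 μM.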

[2] = test system: Escherichia coli; experiment: Inhibition of cell free transcription/translation by Escherichia coli s30 bacterial extract.
Procedure, shortened: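 Coupled transcription/translation in E. coli S30 extract with pBest Luc plasmid (0.125 μg/μL stock), S30 premix and complete amino acid mix (1 mM each, 10× stock). 35 min at 37 °C, then luciferase read by luminescence. IC50 = concentration reducing luciferase activity to 50% of control; compounds HPLC-purified before IC50 determination.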

[3] = test system: Escherichia coli; experiment: In vitro minimum inhibition concentration against Escherichia coli KZM120, pump mutant; Range is from 50-100.; procedure, shortened: as §1
[4] = test system: Escherichia coli; experiment: In vitro minimum inhibition concentration against Escherichia coli Ram195, pump mutant; Range is from 50-100.; procedure, shortened: as §1
[5] = test system: Escherichia coli; experiment: In vitro minimum inhibition concentration against Escherichia coli D21f2, LPS mutant; Range is from 25-50.; procedure, shortened: as §1
[6] = test system: Escherichia coli; experiment: In vitro minimum inhibition concentration against Escherichia coli K-12, wild type.; procedure, shortened: as §1
[7] = In vitro inhibition of translation in luciferase SP6 control plasmid
Procedure, shortened: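 Luciferase mRNA transcribed from SP6 plasmid with SP6 RNA polymerase, then translated in E. coli S30 extract for linear templates with S30 premix and complete amino acid mix (1 mM each, 10× stock). 90 min at 37 °C; functional luciferase detected by luminescence. IC50 = concentration reducing luciferase activity to 50% of control.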

[8] = test system: Escherichia coli; experiment: In vitro minimum inhibition concentration against Escherichia coli KZM120, pump mutant.; procedure, shortened: as §1
[9] = test system: Escherichia coli; experiment: In vitro minimum inhibition concentration against Escherichia coli D21f2, LPS mutant; Range is from 12-25.; procedure, shortened: as §1
[10] = test system: Escherichia coli; experiment: In vitro minimum inhibition concentration against Escherichia coli Ram195, pump mutant.; procedure, shortened: as §1
[11] = test system: Escherichia coli; experiment: In vitro minimum inhibition concentration against Escherichia coli D21f2, LPS mutant; Range is from 25-50; procedure, shortened: as §1

SMILES: NC(N)=NCCC[C@H]1COc2ccc(NC(=O)c3ccc4nc(O)c(O)nc4c3)cc2C(=O)NC[C@@H](N)C(=O)N[C@@H](Cc2cccnc2)C(=O)N1
IC50 [2]: 50 µM

SMILES: Cc1nc2ccc(C(=O)Nc3ccc4c(c3)C(=O)NC[C@@H](N)C(=O)N[C@@H](Cc3ccc(N)cc3)C(=O)N[C@@H](CCCN=C(N)N)CO4)cc2nc1C
IC50 [2]: > 100 µM

SMILES: NC(N)=NCCC[C@H]1COc2ccc(NC(=O)CCCCCNC(=O)c3ccc4nc(O)c(O)nc4c3)cc2C(=O)NC[C@@H](N)C(=O)N[C@@H](Cc2ccc(N)cc2)C(=O)N1
IC50 [2]: 33 µM

SMILES: NCCCC[C@H]1COc2ccc(NC(=O)c3ccc4nc(O)c(O)nc4c3)cc2C(=O)NC[C@@H](N)C(=O)N[C@@H](Cc2ccccc2)C(=O)N1
MIC [6]: > 100 µM
IC50 [7]: 50 µM
IC50 [2]: 40 µM
MIC [8]: > 100 µM
MIC [9]: 25 µM (≈ 16.8 µg/mL)
MIC [10]: > 100 µM

SMILES: NC(N)=NCCC[C@H]1COc2ccc(NC(=O)CNC(=O)c3ccc4nc(O)c(O)nc4c3)cc2C(=O)NC[C@@H](N)C(=O)N[C@@H](Cc2ccc(N)cc2)C(=O)N1
IC50 [2]: 50 µM

SMILES: Cc1cc2nc(O)c(O)nc2cc1S(=O)(=O)Nc1ccc2c(c1)C(=O)NC[C@@H](N)C(=O)N[C@@H](Cc1ccc(N)cc1)C(=O)N[C@@H](CCCN=C(N)N)CO2
IC50 [2]: 2 µM

SMILES: NC(N)=NCCC[C@H]1COc2ccc(NC(=O)c3cc4nc(O)c(O)nc4cc3[N+](=O)[O-])cc2C(=O)NC[C@@H](N)C(=O)N[C@@H](Cc2ccc(N)cc2)C(=O)N1
IC50 [2]: > 100 µM

SMILES: NC(N)=NCCC[C@H]1COc2ccc(NC(=O)c3ccc4cccnc4c3)cc2C(=O)NC[C@@H](N)C(=O)N[C@@H](Cc2ccc(N)cc2)C(=O)N1
IC50 [2]: > 100 µM

SMILES: NC(N)=NCCC[C@H]1COc2ccc(NS(=O)(=O)c3ccc4nc(O)c(O)nc4c3)cc2C(=O)NC[C@@H](N)C(=O)N[C@@H](Cc2ccc(N)cc2)C(=O)N1
IC50 [2]: 62 µM

SMILES: NC(N)=NCCC[C@@H]1COc2ccc(NC(=O)c3ccc4nc(O)c(O)nc4c3)cc2C(=O)NC[C@@H](N)C(=O)N[C@H](Cc2cccnc2)C(=O)N1
IC50 [2]: 20 µM

SMILES: NC(N)=NCCC[C@H]1COc2ccc(NC(=O)c3ccc4nc(O)c(O)nc4c3)cc2C(=O)NC[C@@H](N)C(=O)N[C@@H](Cc2ccc(N)cc2)C(=O)N1
MIC [11]: 50 µM (≈ 35.7 µg/mL)
MIC [6]: > 100 µM
IC50 [7]: 13 µM
IC50 [2]: 16 µM
MIC [8]: > 100 µM
MIC [10]: > 100 µM

SMILES: NC(N)=NCCC[C@@H]1COc2ccc(NC(=O)c3ccc4nc(O)c(O)nc4c3)cc2C(=O)NC[C@H](N)C(=O)N[C@H](Cc2ccc(O)cc2)C(=O)N1
MIC [6]: > 100 µM
IC50 [7]: 35 µM
IC50 [2]: 15 µM
MIC [8]: > 100 µM
MIC [9]: 25 µM (≈ 17.9 µg/mL)
MIC [10]: > 100 µM

Results, then the compound that gave them:

MIC [1]: 100 µM (≈ 69.9 µg/mL)
IC50 [2]: 12 µM
MIC [3]: 100 µM (≈ 69.9 µg/mL)
MIC [4]: 100 µM (≈ 69.9 µg/mL)
MIC [5]: 50 µM (≈ 34.9 µg/mL)
SMILES: NC(N)=NCCC[C@@H]1COc2ccc(NC(=O)c3ccc4nc(O)c(O)nc4c3)cc2C(=O)NC[C@H](N)C(=O)N[C@H](Cc2ccccc2)C(=O)N1

IC50 [2]: > 100 µM
SMILES: NC(N)=NCCC[C@H]1COc2ccc(NC(=O)c3ccc4ccccc4n3)cc2C(=O)NC[C@@H](N)C(=O)N[C@@H](Cc2ccc(N)cc2)C(=O)N1

IC50 [2]: 3 µM
SMILES: NC(N)=NCCC[C@H]1COc2ccc(NC(=O)CCNC(=O)c3ccc4nc(O)c(O)nc4c3)cc2C(=O)NC[C@@H](N)C(=O)N[C@@H](Cc2ccc(N)cc2)C(=O)N1

IC50 [2]: 75 µM
SMILES: NC(N)=NCCC[C@H]1COc2ccc(NC(=O)CCCNC(=O)c3ccc4nc(O)c(O)nc4c3)cc2C(=O)NC[C@@H](N)C(=O)N[C@@H](Cc2ccc(N)cc2)C(=O)N1

MIC [6]: > 100 µM
IC50 [7]: 25 µM
IC50 [2]: 17 µM
MIC [8]: > 100 µM
MIC [9]: 25 µM (≈ 17.8 µg/mL)
MIC [10]: > 100 µM
SMILES: NC(N)=NCCC[C@@H]1COc2ccc(NC(=O)c3ccc4nc(O)c(O)nc4c3)cc2C(=O)NC[C@H](N)C(=O)N[C@H](Cc2ccc(N)cc2)C(=O)N1

MIC [6]: > 100 µM
IC50 [7]: 50 µM
IC50 [2]: 25 µM
MIC [8]: > 100 µM
MIC [10]: > 100 µM
MIC [5]: 50 µM (≈ 35.7 µg/mL)
SMILES: NC(N)=NCCC[C@H]1COc2ccc(NC(=O)c3ccc4nc(O)c(O)nc4c3)cc2C(=O)NC[C@@H](N)C(=O)N[C@@H](Cc2ccc(O)cc2)C(=O)N1

IC50 [2]: > 100 µM
SMILES: NC(N)=NCCC[C@H]1COc2ccc(NC(=O)c3ccc4ccccc4c3)cc2C(=O)NC[C@@H](N)C(=O)N[C@@H](Cc2ccc(N)cc2)C(=O)N1

IC50 [2]: > 100 µM
SMILES: Cn1c(=O)c(=O)n(C)c2cc(C(=O)Nc3ccc4c(c3)C(=O)NC[C@@H](N)C(=O)N[C@@H](Cc3ccc(N)cc3)C(=O)N[C@@H](CCCN=C(N)N)CO4)ccc21

IC50 [7]: 0.08 µM
IC50 [2]: 0.04 µM
SMILES: NC[C@H]1O[C@H](O[C@H]2[C@H](O)[C@@H](O[C@H]3O[C@H](CO)[C@@H](O)[C@H](N)[C@H]3O)[C@H](N)C[C@@H]2N)[C@H](O)[C@@H](O)[C@@H]1O [KANAMYCIN]

IC50 [2]: > 100 µM
SMILES: CN(CC(=O)Nc1ccc2c(c1)C(=O)NC[C@@H](N)C(=O)N[C@@H](Cc1ccc(N)cc1)C(=O)N[C@@H](CCCN=C(N)N)CO2)C(=O)c1ccc2nc(O)c(O)nc2c1
